How the values were obtained:
UACC-62 = assay: In vitro cytotoxicity against UACC-62 (Human melanoma) cell line.; assay type: functional
How it was run: (§1)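 GI50 = concentration giving 50% growth inhibition, from a screen of about 55 human cancer cell lines over a 10^-8 to 10^-4 M test range. Values come from two determinations where a population standard deviation is shown, otherwise from single determinations.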

MDA-MB-435 [1] = assay: Compound was tested for its cytotoxicity against breast MDA-MB-435 Human cancer cell line; assay type: functional; how it was run: as §1
HCT-116 = assay: Cytotoxicity against colon HCT116 human cancer cell line.; assay type: functional; how it was run: as §1
OVCAR-3 = assay: Cytotoxicity against ovarian OVCAR-3 human cancer cell line.; assay type: functional; how it was run: as §1
DU-145 = assay: Cytotoxicity against prostate DU-145 human cancer cell line.; assay type: functional; how it was run: as §1
SF-539 [2] = assay: Compound was tested for its cytotoxicity against CNS SF-539 cell line; assay type: functional; conditions: Homo sapiens; how it was run: as §1
HOP-62 = assay: Cytotoxicity against lung HOP-62 human cancer cell line.; assay type: functional; how it was run: as §1
SN12C = assay: In vitro cytotoxicity against SN12C (Human renal cancer) cell line.; assay type: functional; how it was run: as §1
[3] = biological target: T1, DNA topoisomerase 1 (Homo sapiens) (UniProt P11387); assay: The activity was examined against DNA topoisomerase I mediated DNA cleavage using 3'-End-labelled 161 BP plasmid DNA. 0 indicates inactive
T1 sequence (whole entry): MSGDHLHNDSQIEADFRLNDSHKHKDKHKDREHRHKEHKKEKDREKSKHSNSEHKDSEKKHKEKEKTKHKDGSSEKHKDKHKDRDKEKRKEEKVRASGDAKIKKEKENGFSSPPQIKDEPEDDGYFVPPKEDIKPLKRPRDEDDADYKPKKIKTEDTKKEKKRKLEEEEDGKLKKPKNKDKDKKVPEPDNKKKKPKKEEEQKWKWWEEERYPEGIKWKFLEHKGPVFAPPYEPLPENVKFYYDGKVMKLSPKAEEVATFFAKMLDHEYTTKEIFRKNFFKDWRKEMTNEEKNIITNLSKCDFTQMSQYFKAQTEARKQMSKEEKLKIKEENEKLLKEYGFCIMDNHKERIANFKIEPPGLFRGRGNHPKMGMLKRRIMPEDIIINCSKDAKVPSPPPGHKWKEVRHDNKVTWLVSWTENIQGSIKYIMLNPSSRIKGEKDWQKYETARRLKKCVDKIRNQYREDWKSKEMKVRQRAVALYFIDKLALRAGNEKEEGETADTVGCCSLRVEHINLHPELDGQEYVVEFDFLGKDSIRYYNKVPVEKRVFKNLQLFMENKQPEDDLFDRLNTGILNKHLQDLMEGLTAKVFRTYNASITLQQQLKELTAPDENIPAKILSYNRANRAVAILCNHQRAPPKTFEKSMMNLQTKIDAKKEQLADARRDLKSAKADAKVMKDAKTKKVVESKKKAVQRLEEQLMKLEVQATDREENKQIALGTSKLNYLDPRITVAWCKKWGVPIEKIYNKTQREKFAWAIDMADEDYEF
How it was run: (§2)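 A 161 bp PvuII–HindIII fragment of pBluescript SK(–) was 3'-end-labeled at the HindIII site with [α-32P]dCTP by Klenow fill-in. About 50 000 dpm per reaction was incubated with top1 and drug (0.1–300 μM) at 30 °C for 30 min, then stopped with 0.5% SDS (final). Products were run on 16% polyacrylamide/7 M urea gels at 51 °C and imaged by phosphorimager.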

MDA-MB-435 [4] = assay: In vitro cytotoxicity against MDA-MB-435 (Human breast cancer) cell line.; assay type: functional; how it was run: as §1
SF-539 [5] = assay: Compound was tested for its cytotoxicity against CNS SF-539 Human cancer cell line; assay type: functional; how it was run: as §1
[6] = biological target: T1, DNA topoisomerase 1 (Homo sapiens); assay: The activity was examined against DNA topoisomerase I mediated DNA cleavage using 3'-End-labelled 161 BP plasmid DNA; 0 indicates inactive; how it was run: as §2
[7] = biological target: T1, DNA topoisomerase 1 (Homo sapiens); assay: The activity was examined against DNA topoisomerase I mediated DNA cleavage using 3''-End-labelled 161 BP plasmid DNA.+ indicates between 20 and 50% of the activity of 1 uM camptothecin; how it was run: as §2
[8] = biological target: T1, DNA topoisomerase 1 (Homo sapiens); assay: The activity was examined against DNA topoisomerase I mediated DNA cleavage using 3''-End-labelled 161 BP plasmid DNA. +/- indicates less than 20% of the activity 0f 1 uM camptothecin; how it was run: as §2
[9] = biological target: T1, DNA topoisomerase 1 (Homo sapiens); assay: The activity was examined against DNA topoisomerase I mediated DNA cleavage using 3''-End-labelled 161 BP plasmid DNA; +/- less than 20% of the activity of 1 uM camptothecin; how it was run: as §2
[10] = biological target: T1, DNA topoisomerase 1 (Homo sapiens); assay: The activity was examined against DNA topoisomerase I mediated DNA cleavage using 3''-End-labelled 161 BP plasmid DNA. + indicates between 20 and 50% of the activity of 1 uM camptothecin; how it was run: as §2
[11] = biological target: T1, DNA topoisomerase 1 (Homo sapiens); assay: The activity was examined against DNA topoisomerase I mediated DNA cleavage using 3''-End-labelled 161 BP plasmid DNA. +/- less than 20% of the activity 0f 1 uM camptothecin; how it was run: as §2

Row | SMILES | GI50 (UACC-62) | GI50 (MDA-MB-435 [1]) | GI50 (HCT-116) | GI50 (OVCAR-3) | GI50 (DU-145) | GI50 (SF-539 [2]) | GI50 (HOP-62) | GI50 (SN12C) | Top1 cleavage activity [3] | GI50 (MDA-MB-435 [4]) | GI50 (SF-539 [5]) | Top1 cleavage activity [6] | Top1 cleavage activity [7] | Top1 cleavage activity [8] | Top1 cleavage activity [9] | Top1 cleavage activity [10] | Top1 cleavage activity [11]
1 | O=C1c2ccccc2-c2c1c1ccccc1c(=O)n2C1CC1 | 84 µM | > 100 µM | > 100000 nM | > 100 µM | > 100 µM | > 100 µM | 61 µM | > 100 µM | 0 |  |  |  |  |  |  |  | 
2 | CCN1Cc2cc(OC)c(OC)cc2[C@@H]2[C@H]1c1cc3c(cc1[C@@H]2O)OCO3 |  |  | 35000 nM | 24 µM | 41 µM |  | 30 µM | 26 µM | 0 | 25 µM | 50 µM |  |  |  |  |  | 
3 | COc1ccc(-n2c3c(c4cc(OC)c(OC)cc4c2=O)C(=O)c2cc4c(cc2-3)OCO4)cc1 | > 100 µM |  | > 100000 nM | > 100 µM | 76 µM |  | 20 µM | > 100 µM |  | > 100 µM | > 100 µM | 0 |  |  |  |  | 
4 | CCCn1c2c(c3ccccc3c1=O)C(=O)c1ccccc1-2 |  |  |  |  |  |  |  |  | 0 |  |  |  |  |  |  |  | 
5 | COc1cc2c3c(n(C)c(=O)c2cc1OC)-c1cc(OC)c(OC)c(OC)c1C3=O | 55 µM | > 100 µM | > 100000 nM | > 100 µM | > 100 µM | > 100 µM | > 100 µM | > 100 µM | 0 |  |  |  |  |  |  |  | 
6 | CCCCn1c2c(c3ccccc3c1=O)C(=O)c1cc3c(cc1-2)OCO3 | 8.2 µM |  | 2900 nM | 94 µM | 38 µM |  | 17 µM | 37 µM |  | > 100 µM | 9 µM |  | 20-50% of the activity of 1 uM camptothecin |  |  |  | 
7 | COc1cc2c(cc1OC)[C@H]1C(=O)c3cc(OS(C)(=O)=O)c(OC)cc3[C@H]1N(C)C2=O |  |  |  |  |  |  |  |  |  |  |  |  |  | +/- |  |  | 
8 | COc1cc2c3c(n(Cc4ccccc4)c(=O)c2cc1OC)-c1cc2c(cc1C3=O)OCO2 | 50 µM |  | > 100000 nM | > 100 µM | 4 µM |  | 12 µM |  |  | > 100 µM |  |  |  |  | +/- |  | 
9 | C=CCn1c2c(c3cc(OC)c(OC)cc3c1=O)C(=O)c1cc3c(cc1-2)OCO3 |  |  | 2300 nM | 6.6 µM | 3.2 µM |  | 3.4 µM | 2.6 µM |  | 5.2 µM | 2.2 µM |  | 20-50% of the activity of 1 uM camptothecin |  |  |  | 
10 | COc1cc2c3c(n(CCCCCO)c(=O)c2cc1OC)-c1cc2c(cc1C3=O)OCO2 | > 100 µM |  | > 100000 nM | > 100 µM | 5.1 µM |  | 8.7 µM |  |  | > 100 µM |  |  |  |  |  | 20-50% of the activity of 1 uM camptothecin | 
11 | CCn1c2c(c3cc(OC)c(OC)cc3c1=O)C(=O)c1cc3c(cc1-2)OCO3 | 2.1 µM |  | 2600 nM | 3 µM | 2.3 µM |  | 2.2 µM | 3.6 µM |  | 2.6 µM | 2 µM |  |  |  |  |  | +/-
12 | COc1cc2c3c(n(CCCCO)c(=O)c2cc1OC)-c1cc2c(cc1C3=O)OCO2 | 0.99 µM |  | 1400 nM | 3.7 µM | 0.36 µM |  | 0.7 µM |  |  | 10 µM |  |  |  |  |  | 20-50% of the activity of 1 uM camptothecin | 
13 | CCn1c2c(c3ccccc3c1=O)C(=O)c1ccccc1-2 |  |  |  |  |  |  |  |  | 0 |  |  |  |  |  |  |  | 
